Series [1] has as its system Rat1. Description: Antioxidant activity in rat immortalized Rat1 cells assessed as inhibition of hydrogen peroxide-induced reactive oxygen species production by measuring conversion of 2',7'-dichlorofluorescin diacetate into 2',7'-dichlorofluorescein at 30 uM treated 48 hrs before H2O2 challenge measured after 15 mins by fluorescence assay. It counts as functional, cell-based. Put shortly: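 Immortalized rat fibroblasts pre-treated 48 h with compound (30 μM), then exposed to 100 μM H2O2 for 15 min; intracellular ROS read as DCF fluorescence from DCFH-DA oxidation. Basal (no H2O2) levels also measured. Values expressed as % of fluorescence in untreated control cells (set at 100).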

Series [2] deals with Rat1. Nature of the series: Cytotoxicity against rat immortalized Rat1 cells after 48 hrs by MTT assay. It counts as cell-based. The conditions noted are these: for IC50: Rattus norvegicus, Rat1, 48 h; for Activity: rat, rat1, 48 h. A general note: Formazan colour is commonly taken as a measure of viable cells.
In series [3] the test system is Rat1. Description: Cytotoxicity against rat immortalized Rat1 cells assessed as reduction of cell viability at 30 uM after 48 hrs by MTT assay. The note with it: rat1, 48 h. The class given is cell-based. Put shortly: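 Exponentially growing rat fibroblasts given compound at 30 μM; viability assessed by MTT test after 48 h.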

The source made the active and inactive calls. The rule behind the calls is not given here.

What is called IC50 is the concentration that inhibits the measured activity by half. Higher therefore signals weaker potency in that assay. With `COc1cc(C2Oc3cc(-c4oc5cc(O)cc(O)c5c(=O)c4O)ccc3OC2CO)ccc1O` (mixture of isomers) [DEHYDROSILYLBIN], the inhibition result in series [1] was “Active”. Moreover, in series [2], inhibition was half-maximal at 155 µM (IC50) and the Activity entry was “Dose-dependent effect”. In addition, the Activity entry in series [3] is listed as “Non-toxic”.

`COc1cc(C2Oc3cc([C@H]4Oc5cc(O)cc(O)c5C(=O)[C@@H]4O)ccc3OC2CO)ccc1O` (mixture of isomers) [SILIBININ]: the inhibition entry in series [1] was “Active”. Further, in series [2], inhibition was half-maximal at 162 µM (IC50) and the Activity result is given as “Dose-dependent effect”. Also, the Activity result in series [3] is recorded as “Non-toxic”.
